Experiments:
[1] = system: Rat; experiment: concentration in brain after dosing; conditions: 3 h; dosed: Fluorotelomer alcohol 8+2; 80 mg/kg; oral; Female; Harlan Sprague Dawley
[2] = system: Rat; experiment: concentration in plasma after dosing; conditions: dosed: Fluorotelomer alcohol 8+2, 12 mg/kg, iv, Male, F344
[3] = system: Rat; experiment: concentration in plasma after dosing; conditions: dosed: Fluorotelomer alcohol 8+2, 12 mg/kg, iv, Male, F344; remark: listed apart in the source
[4] = system: Rat; experiment: concentration in kidney after dosing; conditions: 1 h; dosed: Fluorotelomer alcohol 8+2; 24 mg/kg; oral; Male; Harlan Sprague Dawley
[5] = system: Rat; experiment: concentration in plasma after dosing; conditions: 30 h; dosed: Primidone; 130 mg/kg; oral; Male; F344
[6] = system: Rat; experiment: concentration in plasma after dosing; conditions: 0.5 h; dosed: Primidone; 80 mg/kg; oral; Female; Harlan Sprague-Dawley
[7] = system: Rat; experiment: concentration in plasma after dosing; conditions: 22 h; dosed: Primidone; 80 mg/kg; oral; Male; F344
[8] = system: Rat; experiment: concentration in plasma after dosing; conditions: 6 h; dosed: Primidone; 130 mg/kg; oral; Female; F344
[9] = system: Rat; experiment: concentration in plasma after dosing; conditions: 9 h; dosed: Primidone; 130 mg/kg; oral; Male; F344
[10] = system: Rat; experiment: concentration in liver after dosing; conditions: 1 h; dosed: Perfluorodecanoic acid; 10 mg/kg; oral; Female; Harlan Sprague Dawley
[11] = system: Rat; experiment: concentration in brain after dosing; conditions: 24 h; dosed: Perfluorodecanoic acid; 10 mg/kg; oral; Female; Harlan Sprague Dawley
[12] = system: Rat; experiment: concentration in plasma after dosing; conditions: dosed: Perfluorodecanoic acid, 2 mg/kg, iv, Male, F344
[13] = system: Rat; experiment: concentration in liver after dosing; conditions: 40 min; dosed: Bis 2-Chloroethoxy Methane; 20 mg/kg; iv; Female; F344
[14] = system: Rat; experiment: concentration in liver after dosing; conditions: 20 min; dosed: Bis 2-Chloroethoxy Methane; 20 mg/kg; iv; Male; F344
[15] = system: Rat; experiment: concentration in liver after dosing; conditions: 2 h; dosed: Bis 2-Chloroethoxy Methane; 20 mg/kg; iv; Male; F344
[16] = system: Rat; experiment: concentration in heart after dosing; conditions: 2 h; dosed: Bis 2-Chloroethoxy Methane; 20 mg/kg; iv; Male; F344
[17] = system: Rat; experiment: concentration in plasma after dosing; conditions: dosed: Bis 2-Chloroethoxy Methane, 40 mg/kg, iv, Male, Harlan Sprague Dawley
[18] = system: Rat; experiment: concentration in plasma after dosing; conditions: 6 h; dosed: Bis 2-Chloroethoxy Methane; 20 mg/kg; iv; Female; F344
[19] = system: Rat; experiment: concentration in thymus after dosing; conditions: 6 h; dosed: Bis 2-Chloroethoxy Methane; 20 mg/kg; iv; Female; F344
[20] = system: Rat; experiment: concentration in plasma after dosing; conditions: 2 h; dosed: Bis 2-Chloroethoxy Methane; 20 mg/kg; iv; Female; F344
[21] = system: Rat; experiment: concentration in plasma after dosing; conditions: 2 h; dosed: Bis 2-Chloroethoxy Methane; 40 mg/kg; iv; Male; Harlan Sprague Dawley
[22] = system: Rat; experiment: concentration in thymus after dosing; conditions: 6 h; dosed: Bis 2-Chloroethoxy Methane; 20 mg/kg; iv; Female; F344; remark: listed apart in the source
[23] = system: Rat; experiment: concentration in plasma after dosing; conditions: 10 min; dosed: dichloroacetic acid; 10 mg/kg; iv; Male; F344
[24] = system: Rat; experiment: concentration in plasma after dosing; conditions: dosed: dichloroacetic acid, 10 mg/kg, oral, Male, Harlan Sprague Dawley
[25] = system: human; experiment: concentration in plasma after dosing; negative times count back from the end of exposure; conditions: dosed: trichloroethylene, 100 ppm, inhalation, duration: 4 hr, person
Outline: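 Concentration-versus-time or amount-versus-time points were compiled from published in vivo toxicokinetic studies and from two structured collections. The studies were found by PubMed searching, classifier screening and manual review. Points were mostly digitised from plot screenshots with WebPlotDigitizer, otherwise copied from tables, and kept in the reported units. Dose, route, subject details and medium were curated by hand from each paper, and sampling and analytical methods follow each source and were often unreported.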

[26] = system: Rat; experiment: concentration in plasma after dosing; conditions: 0.5 h; dosed: Wyeth-14643; 1.0 mg/kg; oral; Male; Sprague-Dawley
[27] = system: Rat; experiment: concentration in plasma after dosing; conditions: dosed: Wyeth-14643, 2.0 mg/kg, oral, Male, Sprague-Dawley
[28] = system: Rat; experiment: concentration in heart after dosing; conditions: 40 min; dosed: Thiodiglycolic Acid; 20 mg/kg; iv; Female; Harlan Sprague Dawley
[29] = system: Rat; experiment: concentration in liver after dosing; conditions: 6.667 h; dosed: Thiodiglycolic Acid; 20 mg/kg; iv; Female; Harlan Sprague Dawley
[30] = system: Rat; experiment: concentration in liver after dosing; conditions: 4 h; dosed: Thiodiglycolic Acid; 20 mg/kg; iv; Male; Harlan Sprague Dawley
[31] = system: Rat; experiment: concentration in liver after dosing; conditions: 10 h; dosed: Thiodiglycolic Acid; 20 mg/kg; iv; Male; F344
[32] = system: Rat; experiment: concentration in liver after dosing; conditions: 40 min; dosed: Thiodiglycolic Acid; 20 mg/kg; iv; Female; Harlan Sprague Dawley
[33] = system: Rat; experiment: concentration in liver after dosing; conditions: 10 h; dosed: Thiodiglycolic Acid; 20 mg/kg; iv; Male; F344; remark: listed apart in the source
[34] = system: Rat; experiment: concentration in heart after dosing; conditions: 5.333 h; dosed: Thiodiglycolic Acid; 20 mg/kg; iv; Female; Harlan Sprague Dawley
[35] = system: Rat; experiment: concentration in liver after dosing; conditions: 2 h; dosed: Thiodiglycolic Acid; 20 mg/kg; iv; Male; Harlan Sprague Dawley
[36] = system: Rat; experiment: concentration in plasma after dosing; conditions: 2 h; dosed: Thiodiglycolic Acid; 20 mg/kg; iv; Male; Harlan Sprague Dawley
[37] = system: Rat; experiment: concentration in thymus after dosing; conditions: 6.667 h; dosed: Thiodiglycolic Acid; 20 mg/kg; iv; Female; Harlan Sprague Dawley
[38] = system: Rat; experiment: concentration in plasma after dosing; conditions: 1 h; dosed: Di-n-butyl phthalate; 20 mg/kg; iv; Male; Sprague-Dawley

OCCC(F)(F)C(F)(F)C(F)(F)C(F)(F)C(F)(F)C(F)(F)C(F)(F)C(F)(F)F [Fluorotelomer alcohol 8+2]
concentration in brain [1]: 9550 ng/g | concentration in plasma ([2]; 0.75 h): 818 ng/mL | concentration in plasma ([2]; 12 h): 14.2 ng/mL | concentration in plasma ([3]; 1 h): 662 ng/mL | concentration in plasma ([3]; 6 h): 38.1 ng/mL | concentration in kidney [4]: 1520 ng/g

CCC1(c2ccccc2)C(=O)NC(=O)NC1=O [Phenobarbital]
concentration in plasma [5]: 1.78 µg/mL | concentration in plasma [6]: 1.48 µg/mL | concentration in plasma [7]: 2.87 µg/mL | concentration in plasma [8]: 2.33 µg/mL | concentration in plasma [9]: 9.74 µg/mL

O=C(O)C(F)(F)C(F)(F)C(F)(F)C(F)(F)C(F)(F)C(F)(F)C(F)(F)C(F)(F)C(F)(F)F [Perfluorodecanoic acid]
concentration in liver [10]: 48900 ng/g | concentration in brain [11]: 2560 ng/g | concentration in plasma ([12]; 6 h): 6360 ng/mL | concentration in plasma ([12]; 864 h): 1550 ng/mL

ClCCOCOCCCl [Bis 2-Chloroethoxy Methane]
concentration in liver [13]: 734 ng/g | concentration in liver [14]: 3690 ng/g | concentration in liver [15]: 564 ng/g | concentration in heart [16]: 450 ng/g | concentration in plasma ([17]; 20 min): 9720 ng/mL | concentration in plasma ([17]; 6.667 h): 40.1 ng/mL | concentration in plasma [18]: 17.6 ng/mL | concentration in thymus [19]: 32.1 ng/g | concentration in plasma [20]: 188 ng/mL | concentration in plasma [21]: 840 ng/mL | concentration in thymus [22]: 61.4 ng/g

O=C(O)C(Cl)Cl [dichloroacetic acid]
concentration in plasma [23]: 7.78 µg/mL | concentration in plasma ([24]; 2 min): 0.399 µg/mL | concentration in plasma ([24]; 0.5 h): 0.637 µg/mL | concentration in plasma ([25]; 0.25 h): 5 ng/mL | concentration in plasma ([25]; 4 h): 7 ng/mL | concentration in plasma ([25]; -1 h, during exposure): 4 ng/mL | concentration in plasma ([25]; -2 h, during exposure): 4 ng/mL | concentration in plasma ([25]; -3 h, during exposure): 4 ng/mL | concentration in plasma ([25]; -3.948 h, during exposure): 4 ng/mL

Cc1cccc(Nc2cc(Cl)nc(SCC(=O)O)n2)c1C
concentration in plasma [26]: 1.21 µg/mL | concentration in plasma ([27]; 0.5 h): 1.23 µg/mL | concentration in plasma ([27]; 5 h): 0.529 µg/mL

O=C(O)CSCC(=O)O [Thiodiglycolic Acid]
concentration in heart [28]: 3040 ng/g | concentration in liver [29]: 2190 ng/g | concentration in liver [30]: 43400 ng/g | concentration in liver [31]: 630 ng/g | concentration in liver [32]: 92500 ng/g | concentration in liver [33]: 7350 ng/g | concentration in heart [34]: 272 ng/g | concentration in liver [35]: 80300 ng/g | concentration in plasma [36]: 934 ng/mL | concentration in thymus [37]: 329 ng/g

CCCCOC(=O)c1ccccc1C(=O)O [Mono-n-butyl phthalate]
concentration in plasma [38]: 2.55 µg/mL
